# Data: ChEMBL document CHEMBL1135475, “One-pot synthesis of benzo[b]furan and indole inhibitors of tubulin polymerization” (J Med Chem, 2002)
# How the values were obtained:
# Tubulin (Bos taurus) = Tubulin (Bos taurus) (UniProt Q6B856+Q862L2+Q862F3); test: Percent inhibition of 5 uM of [3H]colchicine binding to 1 uM of tubulin by 5 uM of compound after a 10 minute incubation at 37 degrees C; type: protein assay
# How it was run: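 Tubulin purified to electrophoretic homogeneity from bovine brain, used at 1.0 µM with [3H]colchicine and inhibitor both at 5.0 µM. […] At least two independent experiments per compound.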
# Tubulin = Tubulin (Bos taurus, UniProt Q6B856+Q862L2+Q862F3); test: Inhibition of tubulin (10 uM) polymerization, after a 20 min incubation at 30 degrees Centigrade; type: functional
IC50 (Tubulin) [µM],Compound,inhibition (Tubulin (Bos taurus)) [%]
,COc1ccc2c(C(=O)c3cc(OC)c(OC)c(OC)c3)c(-c3ccc(OC)c(O)c3)sc2c1,21
,COc1ccc(-c2oc3cc(OC)ccc3c2C(=O)c2cc(OC)c(OC)c(OC)c2)cc1,77
> 40,COc1ccc(-c2oc3cc(OC)ccc3c2-c2cc(OC)c(OC)c(OC)c2)cc1,
